Reference: ChEMBL document CHEMBL1139860, “Cytotoxic germacranolides and acyclic diterpenoides from the seeds of Carpesium triste” (J Nat Prod, 2007)
≈ marks a conversion by molar mass, not a printed value.

Legend:
Format in all cases: cell-based
[1] = Cytotoxicity against human L02 cells after 48 hrs; conditions: L02, 48 h
Method in brief: (§1)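 SRB assay. Exponentially growing cells were seeded at 5 × 10^3 per well and incubated 24 h, then exposed 48 h to 5-6 concentrations per run, with vincristine sulfate as positive control. Extracted dye absorbance was read at 515 nm. Percent survival was calculated against untreated cells set at 100%. Done in triplicate.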

HL-60 = test: Cytotoxicity against human HL60 cells after 48 hrs; conditions: HL-60, 48 h; method in brief: as §1
[2] = Cytotoxicity against human SMMC7721 cells after 48 hrs; conditions: SMMC-7721, 48 h; method in brief: as §1

SMILES | IC50 [1] | IC50 (HL-60) | IC50 [2]
CC(C)=CC[C@@H](O)[C@@H](C)CCC/C(C)=C/CC/C(C)=C/CO | > 100 µg/mL | 42.4 µg/mL (≈ 137 µM) | > 100 µg/mL
C=C1C(=O)O[C@H]2[C@H]1[C@@H](O)[C@H](OC(=O)CC(C)C)[C@H](C)CCC(=O)[C@](C)(O)[C@@H]2OC(=O)C(C)CC (stereo not given in full) | 57.5 µg/mL (≈ 119 µM) | 10.3 µg/mL (≈ 21.3 µM) | 29.7 µg/mL (≈ 61.5 µM)
CC(=O)OC/C=C(\C)CC/C=C(/CCC[C@H](C)[C@H](O)CC=C(C)C)COC(C)=O | 31.3 µg/mL (≈ 76.6 µM) | 20.2 µg/mL (≈ 49.4 µM) | 12.5 µg/mL (≈ 30.6 µM)
C=C1C(=O)O[C@H]2[C@H]1[C@@H](O)[C@H](OC(=O)CC(C)C)[C@H](C)CCC(=O)[C@](C)(O)[C@@H]2OC(=O)C(C)C | 23.1 µg/mL (≈ 49.3 µM) | 1.7 µg/mL (≈ 3.63 µM) | 44.8 µg/mL (≈ 95.6 µM)
C=C1C(=O)O[C@H]2[C@H]1[C@@H](OC(=O)C(C)C)C(=O)[C@H](C)CCC[C@](C)(O)[C@@H]2OC(=O)C(C)C [INCASPITOLIDE A] | 86.4 µg/mL (≈ 197 µM) | 11.8 µg/mL (≈ 26.9 µM) | 97.1 µg/mL (≈ 221 µM)
CC[C@]1(O)C[C@H]2CN(CCc3c([nH]c4ccccc34)[C@@](C(=O)OC)(c3cc4c(cc3OC)N(C=O)[C@H]3[C@@](O)(C(=O)OC)[C@H](OC(C)=O)[C@]5(CC)C=CCN6CC[C@]43[C@@H]65)C2)C1.O=S(=O)(O)O [VINCRISTINE SULFATE] | 28.4 µg/mL | 11.2 µg/mL | 26.7 µg/mL
C=C1C(=O)O[C@H]2[C@H]1[C@@H](OC(=O)/C(C)=C\C)C(=O)[C@H](C)CCC[C@](C)(O)[C@@H]2OC(=O)C(C)C | 72.4 µg/mL (≈ 161 µM) | 3.4 µg/mL (≈ 7.55 µM) | 46.3 µg/mL (≈ 103 µM)
CC(=O)OC/C(=C\CC/C(C)=C/CO)CCC[C@H](C)[C@H](O)CC=C(C)C | > 100 µg/mL | > 100 µg/mL | > 100 µg/mL
C=C1C(=O)O[C@H]2[C@H]1[C@@H](O)[C@H](OC(=O)C(C)C)[C@H](C)CCC(=O)[C@](C)(O)[C@@H]2OC(=O)C(C)C [INCASPITOLIDE D] | 95.7 µg/mL (≈ 211 µM) | 14.3 µg/mL (≈ 31.5 µM) | 62.5 µg/mL (≈ 138 µM)
C=C1C(=O)O[C@H]2[C@H]1[C@@H](OC(=O)C(C)C)[C@H](O)[C@H](C)CCC(=O)[C@](C)(O)[C@@H]2OC(=O)C(C)C | 42.3 µg/mL (≈ 93.1 µM) | 3.2 µg/mL (≈ 7.04 µM) | 33.5 µg/mL (≈ 73.7 µM)
